Laboratory results from ChEMBL document CHEMBL2086252, “Syntheses and evaluation of anticonvulsant activity of novel branched alkyl carbamates” (J Med Chem, 2012).
The source made the active and inactive calls. The rule behind the calls is not given here.

Key:
Mus musculus [1] = experiment: Neurotoxicity in albino CF1 mouse assessed as minimal motor impairment at 300 mg/kg, ip after 4 hrs by rotarod test; format: toxicity, organism-based; set-up: dose 300 mg/kg, route intraperitoneal; conditions: in vivo
In short: (§1)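 Mice dosed ip at 30, 100 or 300 mg/kg, then tested 0.5 h and 4 h after administration in the MES or scMet test. Protection was recorded as animals protected over animals tested. Neurotoxicity was recorded as motor impairment or sedation, as animals affected over animals tested.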

Mus musculus [2] = experiment: Anticonvulsant activity in albino CF1 mouse assessed as protection against maximal electroshock-induced seizures at 300 mg/kg, ip after 0.5 hrs; format: functional, organism-based; set-up: dose 300 mg/kg; in short: as §1
Rattus norvegicus [3] = experiment: Neurotoxicity in pilocarpine-induced status epilepticus Sprague-Dawley albino rat model assessed as minimal motor impairment at 30 mg/kg, ip after 2 hrs by rotarod test; format: toxicity, organism-based; set-up: dose 30 mg/kg, route intraperitoneal; conditions: in vivo
In short: (§2)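 Rat pilocarpine status epilepticus model: test carbamate given at 0 or 30 min after the first observed Racine stage 3 motor seizure, which marks SE onset. Neurotoxicity was scored within the same model.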

Rattus norvegicus [4] = experiment: Neurotoxicity in pilocarpine-induced status epilepticus Sprague-Dawley albino rat model assessed as minimal motor impairment at 300 mg/kg, ip after 2 hrs by rotarod test; format: toxicity, organism-based; set-up: dose 300 mg/kg, route intraperitoneal; conditions: in vivo; in short: as §2
Rattus norvegicus [5] = experiment: Anticonvulsant activity in Sprague-Dawley albino rat assessed as protection against maximal electroshock-induced seizures at 30 mg/kg, po after 1 hr; format: functional, organism-based; set-up: dose 30 mg/kg
In short: (§3)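 Rats dosed orally. Anti-MES protection was scored as animals protected over animals tested at each time after dosing. Neurotoxicity was scored as motor impairment or sedation, as animals affected over animals tested.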

Rattus norvegicus [6] = experiment: Neurotoxicity in pilocarpine-induced status epilepticus Sprague-Dawley albino rat model assessed as minimal motor impairment at 30 mg/kg, ip after 1 hr by rotarod test; format: toxicity, organism-based; set-up: dose 30 mg/kg, route intraperitoneal; conditions: in vivo; in short: as §2
Rattus norvegicus [7] = experiment: Anticonvulsant activity in Sprague-Dawley albino rat assessed as protection against maximal electroshock-induced seizures at 30 mg/kg, po after 2 hrs; format: functional, organism-based; set-up: dose 30 mg/kg; in short: as §3
Mus musculus [8] = experiment: Anticonvulsant activity in albino CF1 mouse assessed as protection against subcutaneous metrazol-induced seizures at 300 mg/kg, ip after 0.5 hrs; format: functional, organism-based; set-up: dose 300 mg/kg; in short: as §1
Rattus norvegicus [9] = experiment: Neurotoxicity in pilocarpine-induced status epilepticus Sprague-Dawley albino rat model assessed as minimal motor impairment at 100 mg/kg, ip after 4 hrs by rotarod test; format: toxicity, organism-based; set-up: dose 100 mg/kg, route intraperitoneal; conditions: in vivo
Mus musculus [10] = experiment: Neurotoxicity in albino CF1 mouse assessed as minimal motor impairment at 100 mg/kg, ip after 0.5 hrs by rotarod test; format: toxicity, organism-based; set-up: dose 100 mg/kg, route intraperitoneal; conditions: in vivo; in short: as §1
Rattus norvegicus [11] = experiment: Neurotoxicity in pilocarpine-induced status epilepticus Sprague-Dawley albino rat model assessed as minimal motor impairment at 100 mg/kg, ip after 0.5 hrs by rotarod test; format: toxicity, organism-based; set-up: dose 100 mg/kg, route intraperitoneal; conditions: in vivo
Mus musculus [12] = experiment: Anticonvulsant activity in albino CF1 mouse assessed as protection against subcutaneous metrazol-induced seizures at 30 mg/kg, ip after 0.5 hrs; format: functional, organism-based; set-up: dose 30 mg/kg; in short: as §1
Rattus norvegicus [13] = experiment: Neurotoxicity in pilocarpine-induced status epilepticus Sprague-Dawley albino rat model assessed as minimal motor impairment at 300 mg/kg, ip after 4 hrs by rotarod test; format: toxicity, organism-based; set-up: dose 300 mg/kg, route intraperitoneal; conditions: in vivo; in short: as §2
Rattus norvegicus [14] = experiment: Neurotoxicity in pilocarpine-induced status epilepticus Sprague-Dawley albino rat model assessed as minimal motor impairment at 30 mg/kg, ip after 0.25 hr by rotarod test; format: toxicity, organism-based; set-up: dose 30 mg/kg, route intraperitoneal; conditions: in vivo; in short: as §2
Rattus norvegicus [15] = experiment: Neurotoxicity in pilocarpine-induced status epilepticus Sprague-Dawley albino rat model assessed as minimal motor impairment at 30 mg/kg, ip after 0.5 hrs by rotarod test; format: toxicity, organism-based; set-up: dose 30 mg/kg, route intraperitoneal; conditions: in vivo; in short: as §2
Rattus norvegicus [16] = experiment: Anticonvulsant activity in Sprague-Dawley albino rat assessed as protection against maximal electroshock-induced seizures at 30 mg/kg, po after 4 hrs; format: functional, organism-based; set-up: dose 30 mg/kg; in short: as §3
Mus musculus [17] = experiment: Anticonvulsant activity in albino CF1 mouse assessed as protection against subcutaneous metrazol-induced seizures at 100 mg/kg, ip after 0.5 hrs; format: functional, organism-based; set-up: dose 100 mg/kg; in short: as §1
Rattus norvegicus [18] = experiment: Neurotoxicity in pilocarpine-induced status epilepticus Sprague-Dawley albino rat model assessed as minimal motor impairment at 300 mg/kg, ip after 0.5 hrs by rotarod test; format: toxicity, organism-based; set-up: dose 300 mg/kg, route intraperitoneal; conditions: in vivo; in short: as §2
Mus musculus [19] = experiment: Anticonvulsant activity in albino CF1 mouse assessed as protection against maximal electroshock-induced seizures at 300 mg/kg, ip after 4 hrs; format: functional, organism-based; set-up: dose 300 mg/kg; in short: as §1
Mus musculus [20] = experiment: Neurotoxicity in albino CF1 mouse assessed as minimal motor impairment at 30 mg/kg, ip after 4 hrs by rotarod test; format: toxicity, organism-based; set-up: dose 30 mg/kg, route intraperitoneal; conditions: in vivo; in short: as §1
Mus musculus [21] = experiment: Anticonvulsant activity in albino CF1 mouse assessed as protection against subcutaneous metrazol-induced seizures at 300 mg/kg, ip after 4 hrs; format: functional, organism-based; set-up: dose 300 mg/kg; in short: as §1
Rattus norvegicus [22] = experiment: Neurotoxicity in Sprague-Dawley albino rat assessed as minimal motor impairment at 30 mg/kg, po by rotarod test; format: toxicity, organism-based; set-up: dose 30 mg/kg, route oral; conditions: in vivo; in short: as §3
Mus musculus [23] = experiment: Anticonvulsant activity in albino CF1 mouse assessed as protection against subcutaneous metrazol-induced seizures at 30 mg/kg, ip after 4 hrs; format: functional, organism-based; set-up: dose 30 mg/kg; in short: as §1
Rattus norvegicus [24] = experiment: Neurotoxicity in pilocarpine-induced status epilepticus Sprague-Dawley albino rat model assessed as minimal motor impairment at 300 mg/kg, ip after 1 hr by rotarod test; format: toxicity, organism-based; set-up: dose 300 mg/kg, route intraperitoneal; conditions: in vivo; in short: as §2
Mus musculus [25] = experiment: Neurotoxicity in albino CF1 mouse assessed as minimal motor impairment at 100 mg/kg, ip after 4 hrs by rotarod test; format: toxicity, organism-based; set-up: dose 100 mg/kg, route intraperitoneal; conditions: in vivo; in short: as §1
Mus musculus [26] = experiment: Neurotoxicity in albino CF1 mouse assessed as minimal motor impairment at 30 mg/kg, ip after 0.5 hrs by rotarod test; format: toxicity, organism-based; set-up: dose 30 mg/kg, route intraperitoneal; conditions: in vivo; in short: as §1
Rattus norvegicus [27] = experiment: Neurotoxicity in pilocarpine-induced status epilepticus Sprague-Dawley albino rat model assessed as minimal motor impairment at 100 mg/kg, ip after 2 hrs by rotarod test; format: toxicity, organism-based; set-up: dose 100 mg/kg, route intraperitoneal; conditions: in vivo
Mus musculus [28] = experiment: Anticonvulsant activity in albino CF1 mouse assessed as protection against maximal electroshock-induced seizures at 30 mg/kg, ip after 0.5 hrs; format: functional, organism-based; set-up: dose 30 mg/kg; in short: as §1
Mus musculus [29] = experiment: Anticonvulsant activity in albino CF1 mouse assessed as protection against subcutaneous metrazol-induced seizures at 100 mg/kg, ip after 4 hrs; format: functional, organism-based; set-up: dose 100 mg/kg; in short: as §1
Mus musculus [30] = experiment: Anticonvulsant activity in albino CF1 mouse assessed as protection against maximal electroshock-induced seizures at 30 mg/kg, ip after 4 hrs; format: functional, organism-based; set-up: dose 30 mg/kg; in short: as §1
Rattus norvegicus [31] = experiment: Neurotoxicity in pilocarpine-induced status epilepticus Sprague-Dawley albino rat model assessed as minimal motor impairment at 30 mg/kg, ip after 4 hrs by rotarod test; format: toxicity, organism-based; set-up: dose 30 mg/kg, route intraperitoneal; conditions: in vivo; in short: as §2
Mus musculus [32] = experiment: Neurotoxicity in albino CF1 mouse assessed as minimal motor impairment at 300 mg/kg, ip after 0.5 hrs by rotarod test; format: toxicity, organism-based; set-up: dose 300 mg/kg, route intraperitoneal; conditions: in vivo; in short: as §1
Rattus norvegicus [33] = experiment: Neurotoxicity in pilocarpine-induced status epilepticus Sprague-Dawley albino rat model assessed as minimal motor impairment at 100 mg/kg, ip after 0.25 hr by rotarod test; format: toxicity, organism-based; set-up: dose 100 mg/kg, route intraperitoneal; conditions: in vivo
Rattus norvegicus [34] = experiment: Neurotoxicity in pilocarpine-induced status epilepticus Sprague-Dawley albino rat model assessed as minimal motor impairment at 300 mg/kg, ip after 0.25 hr by rotarod test; format: toxicity, organism-based; set-up: dose 300 mg/kg, route intraperitoneal; conditions: in vivo; in short: as §2
Mus musculus [35] = experiment: Anticonvulsant activity in albino CF1 mouse assessed as protection against maximal electroshock-induced seizures at 100 mg/kg, ip after 4 hrs; format: functional, organism-based; set-up: dose 100 mg/kg; in short: as §1
Mus musculus [36] = experiment: Anticonvulsant activity in albino CF1 mouse assessed as protection against maximal electroshock-induced seizures at 100 mg/kg, ip after 0.5 hrs; format: functional, organism-based; set-up: dose 100 mg/kg; in short: as §1
Rattus norvegicus [37] = experiment: Anticonvulsant activity in ip dosed Sprague-Dawley albino rat assessed as protection against pilocarpine-induced status epilepticus after 0.5 hrs; format: functional
In short: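 Pilocarpine status epilepticus model in rats. Number and severity of convulsive seizures were observed behaviourally.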

Rattus norvegicus [38] = experiment: Neurotoxicity in pilocarpine-induced status epilepticus Sprague-Dawley albino rat model assessed as minimal motor impairment at 100 mg/kg, ip after 1 hr by rotarod test; format: toxicity, organism-based; set-up: dose 100 mg/kg, route intraperitoneal; conditions: in vivo
Rattus norvegicus [39] = experiment: Anticonvulsant activity in Sprague-Dawley albino rat assessed as protection against maximal electroshock-induced seizures at 30 mg/kg, po after 30 mins; format: functional, organism-based; set-up: dose 30 mg/kg; in short: as §3
Rattus norvegicus [40] = experiment: Anticonvulsant activity in Sprague-Dawley albino rat assessed as protection against maximal electroshock-induced seizures at 30 mg/kg, po after 15 mins; format: functional, organism-based; set-up: dose 30 mg/kg; in short: as §3

| SMILES | Activity (Mus musculus [1]) | Activity (Mus musculus [2]) | Activity (Rattus norvegicus [4]) | Activity (Rattus norvegicus [5]) | Activity (Rattus norvegicus [7]) | Activity (Mus musculus [8]) | Activity (Rattus norvegicus [9]) | Activity (Mus musculus [10]) | Activity (Mus musculus [12]) | Activity (Mus musculus [17]) | Activity (Mus musculus [19]) | Activity (Mus musculus [20]) | Activity (Mus musculus [21]) | Activity (Mus musculus [23]) | Activity (Mus musculus [25]) | Activity (Mus musculus [26]) | Activity (Mus musculus [28]) | Activity (Mus musculus [29]) | Activity (Mus musculus [30]) | Activity (Mus musculus [35]) | other results |
| --- | --- | --- | --- | --- | --- | --- | --- | --- | --- | --- | --- | --- | --- | --- | --- | --- | --- | --- | --- | --- | --- |
| CC(COC(N)=O)CC(C)(C)C (racemic) | Non-toxic | Active | Toxic | inactive | inactive | Active | Non-toxic | Non-toxic | inactive | inactive | Active | Non-toxic | inactive | inactive | Non-toxic | Non-toxic | inactive | inactive | inactive | inactive | Activity (Rattus norvegicus [3]): Non-toxic; Activity (Rattus norvegicus [6]): Non-toxic; Activity (Rattus norvegicus [11]): Toxic; Activity (Rattus norvegicus [13]): Non-toxic; Activity (Rattus norvegicus [14]): Non-toxic; Activity (Rattus norvegicus [15]): Non-toxic; Activity (Rattus norvegicus [16]): inactive; Activity (Rattus norvegicus [18]): Toxic; Activity (Rattus norvegicus [22]): Non-toxic; Activity (Rattus norvegicus [24]): Toxic; Activity (Rattus norvegicus [27]): Non-toxic; Activity (Rattus norvegicus [31]): Non-toxic; Activity (Mus musculus [32]): Toxic; Activity (Rattus norvegicus [33]): Toxic; Activity (Rattus norvegicus [34]): Toxic |
| CCCC(CCC)COC(=O)NC1CCCCC1 | Non-toxic | inactive | – | – | – | inactive | – | – | inactive | inactive | inactive | Non-toxic | inactive | inactive | Non-toxic | Non-toxic | inactive | inactive | inactive | inactive | Activity (Mus musculus [36]): inactive |
| CCCC(C(N)=O)C(C)CC (stereo not drawn) | – | – | – | – | – | – | – | – | – | – | – | – | – | – | – | – | – | – | – | – | ED50 (Rattus norvegicus [37]): 84 mg/kg |
| CCC(CC)COC(N)=O | Non-toxic | Active | Non-toxic | inactive | inactive | Active | Non-toxic | Non-toxic | inactive | inactive | inactive | Non-toxic | inactive | inactive | Non-toxic | Non-toxic | inactive | inactive | inactive | inactive | Activity (Rattus norvegicus [13]): Non-toxic; Activity (Rattus norvegicus [16]): inactive; Activity (Rattus norvegicus [18]): Toxic; Activity (Rattus norvegicus [22]): Non-toxic; Activity (Rattus norvegicus [38]): Non-toxic; Activity (Rattus norvegicus [24]): Non-toxic; Activity (Rattus norvegicus [39]): inactive; Activity (Rattus norvegicus [27]): Non-toxic; Activity (Mus musculus [32]): Toxic; Activity (Rattus norvegicus [40]): inactive; Activity (Rattus norvegicus [34]): Toxic |
